EP2 mod = modulates human prostaglandin E2 receptor EP2 signaling; induction, % at 25 µM; 0.83% of 260,000 active; EP2-expressing cells, cAMP HTRF FRET, PGE2 co-stimulation; P43116;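 active means compounds whose cAMP rise, as percent of the full-agonist control response, exceeds 60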;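 further: rat C6 glioma line stably carrying human EP2 under a CMV promoter; the protocol text gives 20 µM as final concentration; 100% = response of wells given 1 µM PGE2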
Target sequence (P43116 whole entry, looked up): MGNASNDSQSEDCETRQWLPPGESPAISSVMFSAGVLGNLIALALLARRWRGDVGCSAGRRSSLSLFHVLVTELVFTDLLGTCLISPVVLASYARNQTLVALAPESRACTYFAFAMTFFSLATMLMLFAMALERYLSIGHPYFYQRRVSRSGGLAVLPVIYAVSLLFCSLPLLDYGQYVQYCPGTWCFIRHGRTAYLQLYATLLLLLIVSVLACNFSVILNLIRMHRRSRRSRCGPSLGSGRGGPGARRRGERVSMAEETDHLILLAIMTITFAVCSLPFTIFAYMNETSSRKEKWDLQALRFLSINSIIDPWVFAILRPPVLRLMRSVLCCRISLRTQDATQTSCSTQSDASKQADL
CHO parental Ca = counter-screen: ATP calcium response change in parental CHO cells; 0.63% of 330,000 active; inhibition, % at 5.6 µM; parental CHO-K1, ATP-induced calcium, Fluo-8 fluorescence; AID 463079;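 active means inhibition above that plate's mean sample inhibition plus 3 SD, cut at about 26% in these data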;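 further: 0% = ATP-challenged DMSO wells and 100% = DMSO wells without ATP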
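test system = CHO parental line | reagent = ATP stimulus | measured by = intracellular calcium via Fluo-8 no-wash fluorescent dye | control set = ATP and no-ATP DMSO wells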
EP2 antag = inhibitors of human EP2 prostaglandin E2 receptor. C6 glioma cells expressing human EP2, cAMP TR-FRET; cells stimulated with saturating PGE2. inhibition, % at 25 µM. AID 1422. 0.52% of 260,000 active. P43116;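 active means percent inhibition above 40 after rounding to a whole number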;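 further: rat C6 glioma host cells with rolipram phosphodiesterase inhibitor present; the protocol text gives 20 µM as final concentration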
OX1R antag-1 = blocks the human orexin 1 receptor. inhibition, % at 5 µM. 0.43% of 330,000 active. O43613. CHO/OX1R cells, Fluo-8 calcium fluorescence, orexin A;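 active means inhibition above its plate's threshold, mean inhibition of all tested compounds on the plate plus 3 SD, cut at about 37% in these data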;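 further: 0% = orexin A challenge wells and 100% = SB-334867-A antagonist wells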
OX1R antag-2 = OX1R (human) antagonism | OX1R-expressing cells, FRET antagonist read-out | inhibition, % at 6.6 µM | 1.8% of 330,000 active; in the data active means inhibition mostly above about 38%, no sharp cut-off; inactive means mostly below about 40%;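 further: 0% = agonist challenge alone and 100% = reference antagonist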
GPR7 antag = human neuropeptides B/W receptor 1 antagonism | inhibition, % at 4.4 µM | P48145 | GPR7-expressing cells, fluorescence antagonist assay | 1.1% of 290,000 active; in the data active means inhibition above about 16%, passing the limit was not always enough;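 further: cells stimulated with the agonist NPW; 0% = agonist with vehicle and 100% = vehicle without agonist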
* hit, by the source's call. Shown are actives, neighbours in structure and some others; about 3.7% of the full set was active somewhere.

Results for COc1ccc(CCNC(=O)CCc2ccc(S(=O)(=O)NC(C)C)cc2)cc1OC ?
EP2 mod: 32; CHO parental Ca: -14; EP2 antag: 6; OX1R antag-1: -20; OX1R antag-2: 0; GPR7 antag: -1

Results for Cc1[nH][nH]c(=O)c1C(c1ccc(-c2cccc(Cl)c2Cl)o1)c1c(C)[nH][nH]c1=O ?
EP2 mod: -101; EP2 antag: 18

Results for CC1Cc2ccccc2N1C(=O)CCNS(=O)(=O)c1cccc2nsnc12 (centres undefined) ?
EP2 mod: 2; CHO parental Ca: -27; EP2 antag: 10; OX1R antag-1: 5; OX1R antag-2: 60*; GPR7 antag: 4

How did CCC(CN1CCN(C)CC1)NC(=O)Cc1cn(CC)c2ccccc12 (centres undefined) do in these assays?
EP2 mod: -48; EP2 antag: 6

What do the screens show for `O=C(Nc1ccccc1)c1nc[nH]c1C(=O)N1CCN(c2ccccc2)CC1`?
CHO parental Ca: -9; OX1R antag-1: -5; OX1R antag-2: 5

What do the screens show for `CCS(=O)(=O)N1CCN(c2ccc([N+](=O)[O-])c(NCc3cccnc3)c2)CC1`?
EP2 mod: -18; CHO parental Ca: 10; EP2 antag: 6; OX1R antag-1: -35; OX1R antag-2: 21; GPR7 antag: -2

How did CSc1ncc(CN2CCc3c([nH]c4ccccc34)C2c2cccc(C)n2)cn1 (centres undefined) do in these assays?
EP2 mod: -13; CHO parental Ca: -33; EP2 antag: 17; OX1R antag-1: -29; OX1R antag-2: 26; GPR7 antag: -17

Results for C[C@H]1[C@H](O)[C@@H](C)C=CC=CC=CC=CC=CC=CC=C[C@H](O[C@H]2O[C@@H](C)[C@H](O)[C@@H](N)[C@@H]2O)C[C@@H]2O[C@@](O)(C[C@@H](O)C[C@@H](O)[C@@H](O)CC[C@@H](O)C[C@@H](O)CC(=O)O[C@H]1C)C[C@H](O)[C@H]2C(=O)O ?
EP2 mod: -10; EP2 antag: 43*

Results for CCOc1ccccc1C(=O)Nc1ccccc1C(N)=O ?
EP2 mod: -7; CHO parental Ca: -4; EP2 antag: 4; OX1R antag-1: 5; OX1R antag-2: 7; GPR7 antag: -11

How did CCCN1CCN(C(=O)c2cc3c(s2)-c2ccccc2OC3)CC1 do in these assays?
CHO parental Ca: -10; OX1R antag-1: -17; OX1R antag-2: 10; GPR7 antag: -1

Results for Cc1cc(C)c(NC(=O)COC(=O)c2ccc([N+](=O)[O-])s2)c(C)c1 ?
EP2 mod: -16; CHO parental Ca: -5; EP2 antag: 3; OX1R antag-1: -2; OX1R antag-2: 30; GPR7 antag: 3

What do the screens show for `COc1ccc(C(=O)Nc2nc3c(s2)Cc2cc(OC)ccc2-3)cc1`?
EP2 mod: -36; CHO parental Ca: -4; EP2 antag: 9; OX1R antag-1: -20; OX1R antag-2: 15; GPR7 antag: -2

What do the screens show for `Cc1cc(C)c(S(=O)(=O)c2ccc(C(C)(C)C)cc2)c(Cl)n1`?
CHO parental Ca: 43*; OX1R antag-1: 2; OX1R antag-2: 11; GPR7 antag: -7

Results for CCOC(=O)N1CCC(N2CCN(S(=O)(=O)c3ccc4ccccc4c3)CC2)CC1 ?
EP2 mod: -13; CHO parental Ca: -2; EP2 antag: 5; OX1R antag-1: -15; OX1R antag-2: 10; GPR7 antag: 3

What do the screens show for `CCOC(=O)/C(=C/C=C1\Sc2cc(OCC)c(OCC)cc2N1CC)C(C)=O`?
EP2 mod: -16; CHO parental Ca: 85*; EP2 antag: 12; OX1R antag-1: 108*; OX1R antag-2: 26; GPR7 antag: 23

What do the screens show for `Cc1cc(O)c(-c2cc(O)c(C)cc2O)cc1O`?
EP2 mod: -28; CHO parental Ca: 2; EP2 antag: 134*; OX1R antag-1: -8; OX1R antag-2: 8; GPR7 antag: -3

What do the screens show for `CN(CCOC(=O)c1ccc2c(c1)OCCO2)Cc1ccccc1`?
EP2 mod: -4; CHO parental Ca: -12; EP2 antag: 15; OX1R antag-1: -25; OX1R antag-2: 1; GPR7 antag: 20*

Results for CCC1(C)Cc2ccccc2-c2nc3n(c(=O)c21)CCCCC3 (centres undefined) ?
EP2 mod: 57; CHO parental Ca: -28; EP2 antag: 9; OX1R antag-1: -25; OX1R antag-2: 15; GPR7 antag: -14

What do the screens show for `O=C1C2C3C=CC(C4CC34)C2C(=O)N1c1cc(Cl)ccn1` (centres undefined)?
EP2 mod: -22; CHO parental Ca: -4; EP2 antag: 7; OX1R antag-1: -11; OX1R antag-2: 3; GPR7 antag: -25

What do the screens show for `CC1CN(C2=NC(=O)/C(=C/c3ccncc3)S2)CC(C)O1` (centres undefined)?
EP2 mod: 7; CHO parental Ca: -6; EP2 antag: 13; OX1R antag-1: -6; OX1R antag-2: 34*; GPR7 antag: -2

What do the screens show for `CNC(=O)C(=O)NCC1OCCN1S(=O)(=O)c1ccc([N+](=O)[O-])cc1` (centres undefined)?
EP2 mod: 4; CHO parental Ca: -6; EP2 antag: 9; OX1R antag-1: -25; OX1R antag-2: 72*; GPR7 antag: 0

Results for COc1ccc(C(=O)/C=C2/Sc3cc4c(cc3N2C)OCO4)cc1 ?
EP2 mod: 28; CHO parental Ca: -8; EP2 antag: 77*; OX1R antag-1: -8; OX1R antag-2: 7; GPR7 antag: -2

Results for COc1ccc(NS(=O)(=O)c2ccc(S(=O)(=O)N3CCCC3)cc2)cc1 ?
EP2 mod: -24; CHO parental Ca: 40*; EP2 antag: -3; OX1R antag-1: 14; OX1R antag-2: 17; GPR7 antag: 5

What do the screens show for `CC(NC(=O)CSc1ncccn1)c1ccc2c(c1)OCO2` (centres undefined)?
CHO parental Ca: -6; OX1R antag-1: -2; OX1R antag-2: 6

How did O=C(Nc1ccc(Cl)cn1)C1CCCN1S(=O)(=O)c1ccc(Cl)cc1 (centres undefined) do in these assays?
EP2 mod: 11; CHO parental Ca: -31; EP2 antag: 12; OX1R antag-1: 37; OX1R antag-2: 64*; GPR7 antag: -6

How did Cc1csc(=O)n1CC(=O)OCc1cccc2ccccc12 do in these assays?
EP2 mod: 22; CHO parental Ca: -23; EP2 antag: 5; OX1R antag-1: 2; OX1R antag-2: 46*; GPR7 antag: 8

How did S=C(NCc1cccs1)Nc1cccc(Cl)c1 do in these assays?
EP2 mod: -17; CHO parental Ca: -12; EP2 antag: 9; OX1R antag-1: 1; OX1R antag-2: 8; GPR7 antag: 19

How did O=C(c1ccc([N+](=O)[O-])o1)N1CCCCCC1 do in these assays?
CHO parental Ca: 1; OX1R antag-1: -14; OX1R antag-2: 28*

What do the screens show for `Cc1ccc(C)c(N(C(=O)Cc2cccs2)C(C(=O)NC2CCCC2)c2ccc(C)o2)c1` (centres undefined)?
EP2 mod: -1; CHO parental Ca: -8; EP2 antag: 7; OX1R antag-1: -16; OX1R antag-2: 11; GPR7 antag: -7

What do the screens show for `COc1ccc(C(O)Cc2nc3ccccc3n2C)cc1OC` (centres undefined)?
EP2 mod: 26; CHO parental Ca: -5; EP2 antag: 9; OX1R antag-1: -15; OX1R antag-2: 22; GPR7 antag: -6

What do the screens show for `O=C(NCc1ccco1)c1cc(-c2cccs2)nc2ccccc12`?
EP2 mod: -1; CHO parental Ca: -18; EP2 antag: 5; OX1R antag-1: -7; OX1R antag-2: 22; GPR7 antag: -2

How did CCc1ccccc1NC(=O)CN1CCN(C(=O)C2CCN(C(=O)/C=C/c3ccccc3)CC2)CC1 do in these assays?
CHO parental Ca: -30; OX1R antag-1: -5; OX1R antag-2: 0

Assay outcomes: PubChem BioAssay, several laboratories
